Experimental data as given in ChEMBL document CHEMBL3120053, “Airborne antituberculosis activity of Eucalyptus citriodora essential oil” (J Nat Prod, 2014).
Values after ≈ are worked out from the molar mass of the structure shown.

system: Mycobacterium tuberculosis; assay: Antimicrobial activity against Mycobacterium tuberculosis H37Rv assessed as growth inhibition by gaseous contact assay relative to control; format: functional
Procedure, shortened: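 Gaseous contact (microatmosphere) assay. Virulent pan-sensitive M.tb H37Rv (ATCC 27294) frozen stocks were diluted so 100 μL gave 200−400 colonies on Middlebrook 7H11 agar, then dried 4−5 h at room temperature. 5 μL of sample in EtOAc (100 mg/mL) went on a filter disk in the inverted lid (≈70 cm3 headspace). Plates were sealed, held at 37 °C, cfu counted at 21 days, and % inhibition calculated.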

Row | Structure (SMILES) | growth inhibition (GI) [%]
1 | C=C(C)[C@@H]1CC[C@@H](C)C[C@H]1O [ISOPULEGOL] | 64
2 | CC(C)=CCC[C@H](C)CC=O [(-)-CITRONELLAL] | 18
3 | CC12CCC(CC1)C(C)(C)O2 [EUCALYPTOL] | 0
4 | CC(C)=CCCC(C)CCO (centres undefined) [CITRONELLOL] | 100

system: not listed separately; assay: Partition coefficient, log K of the compound in n-hexane/methyl tert-butylether/acetonitrile 10:1:10 solvent system by HSCCC/EECCC analysis; format: physicochemical
Procedure, shortened: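 K values derived from volumetric measurements of the HSCCC run. Fraction collection began 1 h after loading at 4 min (6 mL) per fraction. Elution ran 5 h, then sweep elution and extrusion of the stationary phase for another 5 h, giving 160 TLC-monitored fractions.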

Row | Structure (SMILES) | log K
5 | C=C(C)[C@@H]1CC[C@@H](C)C[C@H]1O [ISOPULEGOL] | 0.87
6 | C=C(C)[C@H]1CC[C@H](C)C[C@H]1O (relative stereo) | 0.82
7 | CC(C)=CCC[C@H](C)CC=O [(-)-CITRONELLAL] | 1.02
8 | CC1=CC[C@@H](C(C)(C)O)CC1 [ALPHA-TERPINEOL] | 0.82
9 | C=C1CC[C@@H]2[C@H]([C@@H]3[C@H](C)CC[C@H]13)C2(C)C | 2.98
10 | CC(C)=CCC/C(C)=C/CC/C(C)=C/CO [FARNESOL] | 1.79
11 | CC(=O)OCCC(C)CCC=C(C)C (centres undefined) [CITRONELLYL ACETATE] | 1.55
12 | CC(C)=CCCC(C)CCO (centres undefined) [CITRONELLOL] | 0.69
13 | C=C1CC/C=C(\C)CC[C@@H]2[C@@H]1CC2(C)C [BETA-CARYOPHYLLENE] | 2.98
14 | C=C1CC[C@@H]2[C@H]([C@H]3[C@H]1CC[C@]3(C)O)C2(C)C [SPATHULENOL] | 1.18
15 | CC1(C)C[C@H]2[C@H]1CC[C@]1(C)CCC[C@@]2(O)C1 | 1.6
16 | C=CC(C)(O)CCC=C(C)C (centres undefined) [LINALOOL] | 0.74
17 | CC(C)=CCC/C(C)=C/CC/C(C)=C/C=O | 1.79
18 | CC1=C[C@H]2[C@H](C(C)C)CC[C@@H](C)[C@]2(O)CC1 | 1.8
19 | CC12CCCCC1=CC(=O)CC2 (centres undefined) | 1.55
20 | CC1=CC[C@H]2C(C)=CC[C@@H](C(C)C)[C@@H]2C1 | 2.98

Row | Structure (SMILES) | log K
21 | C=C(C)[C@@H]1CC[C@@H](C)C[C@H]1OC(C)=O | 1.55
22 | C[C@H]1CC[C@@H]2[C@H]1[C@@H]1[C@H](CC[C@]2(C)O)C1(C)C | 1.18
23 | C=C1CCCC(C)(C)[C@H]2C=C(C)CC[C@@H]12 | 1.6
24 | C[C@@H]1CC[C@H]2[C@@H]1[C@H]1[C@@H](CC[C@]2(C)O)C1(C)C | 1.55
25 | C=C(C)[C@H]1CC[C@@H](C)C[C@H]1O (relative stereo) | 2.98
26 | C=C(C)[C@@H]1CC[C@@]2(C)CCCC(=C)[C@@H]2C1 [BETA-SELINENE] | 1.79
27 | CC1=C[C@@H]2[C@@H](CC1)[C@@](C)(O)CC[C@H]2C(C)C [T-CADINOL] | 1.55
28 | CC1=C[C@@H]2C(=C(C)CC[C@H]2C(C)C)CC1 [(+)-DELTA-CADINENE] | 2.98
29 | C=C1CCC[C@]2(C)CC[C@@H](C(C)(C)O)C[C@@H]12 [BETA-EUDESMOL] | 1.6
30 | C[C@@H]1CC[C@@H]2[C@@H]1[C@H]1[C@@H](CC[C@@]2(C)O)C1(C)C [GLOBULOL] | 1.79
31 | CC1=CCC[C@]2(C)CC[C@@H](C(C)(C)O)C[C@@H]12 | 1.8
32 | CC(C)=CCC/C(C)=C/CC/C(C)=C/CC/C(C)=C/CO [GERANYLGERANIOL] | 1.6
33 | Cc1cc(C(C)(C)C)cc(C(C)(C)C)c1O | 1.79
34 | C[C@@H]1CC[C@@H](C(C)(C)O)C(O)C1 (some centres undefined) | 0.87
35 | C/C1=C\CC(C)(C)/C=C/C[C@@]2(C)O[C@@H]2CC1 | 1.55

system: Mycobacterium tuberculosis; assay: Antimicrobial activity against Mycobacterium tuberculosis H37Rv by BACTEC radiometric assay; format: functional

Row | Structure (SMILES) | MIC [µg/mL]
36 | CC(C)=CCC/C(C)=C/CC/C(C)=C/CO [FARNESOL] | 8 (≈ 36 µM)
37 | CC(C)=CCC/C(C)=C\CO [NEROL] | 128 (≈ 830 µM)
38 | CC(C)=CCCC(C)CCO (centres undefined) [CITRONELLOL] | 64 (≈ 410 µM)
39 | CC(C)=CCC/C(C)=C/CO [GERANIOL] | 64 (≈ 415 µM)
